In ChEMBL document CHEMBL1157180 (Bioorg Med Chem, 2008):
Calls of active or inactive are those of the source. No cut-off for these calls is given here.

Legend:
[1] = molecular target: T1, Muscarinic acetylcholine receptor M1 (Rattus norvegicus, UniProt P08482); test: Displacement of [3H]Quinuclidinyl benzilate from muscarinic M1 receptor in Wistar rat cortex synaptosomal membrane
T1 sequence (P08482 whole entry): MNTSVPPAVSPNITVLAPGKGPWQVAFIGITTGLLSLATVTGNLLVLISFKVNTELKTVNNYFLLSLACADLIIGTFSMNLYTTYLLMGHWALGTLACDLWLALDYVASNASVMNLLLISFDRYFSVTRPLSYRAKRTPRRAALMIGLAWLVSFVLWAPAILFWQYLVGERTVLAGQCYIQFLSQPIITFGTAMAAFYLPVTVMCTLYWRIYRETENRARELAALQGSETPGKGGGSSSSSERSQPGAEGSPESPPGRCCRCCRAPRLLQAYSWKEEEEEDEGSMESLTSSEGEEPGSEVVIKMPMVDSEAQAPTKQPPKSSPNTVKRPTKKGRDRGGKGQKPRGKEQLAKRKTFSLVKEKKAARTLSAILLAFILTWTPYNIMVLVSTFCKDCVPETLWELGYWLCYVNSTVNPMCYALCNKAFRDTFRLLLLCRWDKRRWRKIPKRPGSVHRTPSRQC

Rattus norvegicus [2] = species: Rattus norvegicus; test: Antiamnesic activity in Wistar rat assessed as reversal of scopolamine-induced memory loss by passive avoidance test; type: functional, organism-based
Rattus norvegicus [3] = species: Rattus norvegicus; test: Reversal of scopolamine-induced memory and learning impairment in Wistar rat assessed as transfer latency for 90 seconds by plus maze test; type: functional, organism-based
How it was run: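 Elevated plus maze in male Wistar rats, 30 min after treatment, given scopolamine alone or test agent plus scopolamine; controls got 0.9% saline. Each rat is placed at the end of an open arm facing away from the centre. Transfer latency (TL) is the time to enter an enclosed arm. Day 1 has 90 s exploration (TL1, learning) and day 2 is a retest of the same rats (TL2, memory).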

Rattus norvegicus [4] = species: Rattus norvegicus; test: Reversal of scopolamine-induced spartial working memory loss in Wistar rat assessed by Y maze task; type: functional; design: concentration or dose not given beside the values
How it was run: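 Male Wistar rats (200–250 g, n = 8) receive test agent with scopolamine and explore the Y-maze 30 min later. Arm entries, including returns, are recorded visually. An alternation is successive entries into all three arms on overlapping triplets. % alternation = actual alternations/(total entries − 2) × 100, compared against the scopolamine-only group.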

Rattus norvegicus [5] = test: Acute toxicity in orally dosed Wistar rat after 1 week; type: organism-based; conditions: in vivo, po, 168 h
How it was run: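 Rats, 8 per group, fasted 16 h, then given the compounds orally at various doses. Animals observed for 1 week after dosing, with deaths recorded daily.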

Compound | IC50 [1] [µM] | Ki [1] [µM] | Activity (Rattus norvegicus [2]) | Activity (Rattus norvegicus [3]) | Activity (Rattus norvegicus [4]) [%] | Activity (Rattus norvegicus [5])
CN1CCC=C(C2CN(S(=O)(=O)c3ccc(C(C)(C)C)cc3)CCO2)C1 (stereo unspecified) | 19 | 4 | Active | Active | 61 | Non-toxic
CN1CCC=C(C2CN(S(=O)(=O)c3ccc(Cl)cc3)CCO2)C1 (stereo unspecified) | 0.92 | 0.26 | Active | Active | 64 | Non-toxic
CN1CCC=C(C2CN(S(=O)(=O)c3ccccc3[N+](=O)[O-])CCO2)C1 (stereo unspecified) | 314 | 96 | Active | – | – | Non-toxic
CN1CCC=C(C2CN(S(=O)(=O)c3ccccc3)CCO2)C1 (stereo unspecified) | 90 | 27 | Active | Active | 60 | Non-toxic
CN1CCC=C(C2CN(S(=O)(=O)c3cc(Cl)ccc3Cl)CCO2)C1 (stereo unspecified) | 115 | 35 | Active | – | 59 | Non-toxic
Cc1ccc(S(=O)(=O)N2CCOC(C3=CCCN(C)C3)C2)cc1 (stereo unspecified) | 61 | 14 | Active | Active | 62 | Non-toxic
CN1CCC=C(C2CN(S(=O)(=O)c3cccc([N+](=O)[O-])c3)CCO2)C1 (stereo unspecified) | 201 | 62 | Active | – | – | Non-toxic
CN1CCC=C(C2CN(S(=O)(=O)c3ccc([N+](=O)[O-])cc3)CCO2)C1 (stereo unspecified) | 208 | 64 | Active | – | – | Non-toxic
